Assay results published in ChEMBL document CHEMBL5550111, “Design, synthesis and biological evaluation of aryloxy thiophosphoramidate triesters of anticancer nucleoside analogues” (Bioorg Med Chem, 2024).

How the values were obtained:
CAKI-2 [1] = experiment: Cytotoxicity against human CAKI-2 cells assessed as maximum inhibition of cell viability upto 198 uM incubated for 72 hrs by MTS assay relative to control; format: functional; conditions: up to 198 µM
How it was run: (§1)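 Cells seeded at 0.5 to 100 × 10^3 per well the day before drug addition, then exposed to compound for 72 h. MTS added afterwards, with a further 4 h at 37 °C, and absorbance read. Tested in duplicate at 9 serial 3.16-fold dilutions, top concentration 198 μM. MI% is the maximum inhibition of viability across the tested range.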

[2] = Cytotoxicity against human ACHN-luc2 cells assessed as inhibition of cell viability incubated for 72 hrs by MTS assay; format: functional, cell-based; conditions: ACHN-luc2, 72 h
How it was run: (§2)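 Cells seeded at 0.5 to 100 × 10^3 per well the day before treatment, then exposed for 72 h to 9 serial concentrations (3.16-fold dilutions, top 198 μM), in duplicate. MTS added for a final 4 h at 37 °C and absorbance read. IC50 is the concentration giving 50% loss of viability. MI% is the maximum inhibition over the tested range.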

A498 [3] = experiment: Cytotoxicity against human A498 cells assessed as inhibition of cell viability incubated for 72 hrs by MTS assay; format: functional, cell-based; conditions: A498, 72 h; how it was run: as §2
PC-3 [4] = experiment: Cytotoxicity against human PC-3 cells assessed as maximum inhibition of cell viability upto 198 uM incubated for 72 hrs by MTS assay relative to control; format: functional; conditions: up to 198 µM; how it was run: as §1
RL [5] = experiment: Cytotoxicity against human RL cells assessed as maximum inhibition of cell viability upto 198 uM incubated for 72 hrs by MTS assay relative to control; format: functional; conditions: up to 198 µM; how it was run: as §1
MOLT-4 [6] = experiment: Cytotoxicity against human MOLT-4 cells assessed as inhibition of cell viability incubated for 72 hrs by MTS assay; format: functional, cell-based; conditions: MOLT-4, 72 h; how it was run: as §2
KG-1 [7] = experiment: Cytotoxicity against human KG-1 cells assessed as maximum inhibition of cell viability upto 198 uM incubated for 72 hrs by MTS assay relative to control; format: functional; conditions: up to 198 µM; how it was run: as §1
COLO 205 [8] = experiment: Cytotoxicity against human COLO 205 cells assessed as inhibition of cell viability incubated for 72 hrs by MTS assay; format: functional, cell-based; conditions: COLO 205, 72 h; how it was run: as §2
MIA PaCa-2 [9] = experiment: Cytotoxicity against human MIA PaCa-2 cells assessed as inhibition of cell viability incubated for 72 hrs by MTS assay; format: functional, cell-based; conditions: MIA PaCa-2, 72 h; how it was run: as §2
MIA PaCa-2 [10] = experiment: Cytotoxicity against human MIA PaCa-2 cells assessed as maximum inhibition of cell viability upto 198 uM incubated for 72 hrs by MTS assay relative to control; format: functional; conditions: up to 198 µM; how it was run: as §1
HepG2 [11] = experiment: Cytotoxicity against human HepG2 cells assessed as maximum inhibition of cell viability upto 198 uM incubated for 72 hrs by MTS assay relative to control; format: functional; conditions: up to 198 µM; how it was run: as §1
MCF7 [12] = experiment: Cytotoxicity against human MCF7 cells assessed as maximum inhibition of cell viability upto 198 uM incubated for 72 hrs by MTS assay relative to control; format: functional; conditions: up to 198 µM; how it was run: as §1
K562 [13] = experiment: Cytotoxicity against human K562 cells assessed as inhibition of cell viability incubated for 72 hrs by MTS assay; format: functional, cell-based; conditions: K562, 72 h; how it was run: as §2
5637 [14] = experiment: Cytotoxicity against human 5637 cells assessed as inhibition of cell viability incubated for 72 hrs by MTS assay; format: functional, cell-based; conditions: Homo sapiens, 5637, 72 h; how it was run: as §2
RL [15] = experiment: Cytotoxicity against human RL cells assessed as inhibition of cell viability incubated for 72 hrs by MTS assay; format: functional, cell-based; how it was run: as §2
HepG2 [16] = experiment: Cytotoxicity against human HepG2 cells assessed as inhibition of cell viability incubated for 72 hrs by MTS assay; format: functional, cell-based; conditions: HepG2, 72 h; how it was run: as §2
HT-29 [17] = experiment: Cytotoxicity against human HT-29 cells assessed as inhibition of cell viability incubated for 72 hrs by MTS assay; format: functional, cell-based; conditions: HT-29, 72 h; how it was run: as §2
HL-60 [18] = experiment: Cytotoxicity against human HL-60 cells assessed as inhibition of cell viability incubated for 72 hrs by MTS assay; format: functional, cell-based; conditions: HL-60, 72 h; how it was run: as §2
MDA-MB-231 [19] = experiment: Cytotoxicity against human MDA-MB-231 cells assessed as maximum inhibition of cell viability upto 198 uM incubated for 72 hrs by MTS assay relative to control; format: functional; conditions: up to 198 µM; how it was run: as §1
[20] = Cytotoxicity against human T24/83 cells assessed as maximum inhibition of cell viability upto 198 uM incubated for 72 hrs by MTS assay relative to control; format: functional; conditions: up to 198 µM; how it was run: as §1
PC-3 [21] = experiment: Cytotoxicity against human PC-3 cells assessed as inhibition of cell viability incubated for 72 hrs by MTS assay; format: functional, cell-based; conditions: PC-3, 72 h; how it was run: as §2
5637 [22] = experiment: Cytotoxicity against human 5637 cells assessed as maximum inhibition of cell viability upto 198 uM incubated for 72 hrs by MTS assay relative to control; format: functional; conditions: up to 198 µM; how it was run: as §1
CAKI-2 [23] = experiment: Cytotoxicity against human CAKI-2 cells assessed as inhibition of cell viability incubated for 72 hrs by MTS assay; format: functional, cell-based; conditions: CAKI-2, 72 h; how it was run: as §2
HL-60 [24] = experiment: Cytotoxicity against human HL-60 cells assessed as maximum inhibition of cell viability upto 198 uM incubated for 72 hrs by MTS assay relative to control; format: functional; conditions: up to 198 µM; how it was run: as §1
[25] = Cytotoxicity against human T24/83 cells assessed as inhibition of cell viability incubated for 72 hrs by MTS assay; format: functional, cell-based; conditions: T24/83, 72 h; how it was run: as §2
K562 [26] = experiment: Cytotoxicity against human K562 cells assessed as maximum inhibition of cell viability upto 198 uM incubated for 72 hrs by MTS assay relative to control; format: functional; conditions: up to 198 µM; how it was run: as §1
[27] = Cytotoxicity against human ACHN-luc2 cells assessed as maximum inhibition of cell viability upto 198 uM incubated for 72 hrs by MTS assay relative to control; format: functional; conditions: up to 198 µM; how it was run: as §1
MCF7 [28] = experiment: Cytotoxicity against human MCF7 cells assessed as inhibition of cell viability incubated for 72 hrs by MTS assay; format: functional, cell-based; conditions: MCF7, 72 h
KG-1 [29] = experiment: Cytotoxicity against human KG-1 cells assessed as inhibition of cell viability incubated for 72 hrs by MTS assay; format: functional, cell-based; conditions: KG-1, 72 h; how it was run: as §2
COLO 205 [30] = experiment: Cytotoxicity against human COLO 205 cells assessed as maximum inhibition of cell viability upto 198 uM incubated for 72 hrs by MTS assay relative to control; format: functional; conditions: up to 198 µM; how it was run: as §1
MDA-MB-231 [31] = experiment: Cytotoxicity against human MDA-MB-231 cells assessed as inhibition of cell viability incubated for 72 hrs by MTS assay; format: functional, cell-based; conditions: MDA-MB-231, 72 h; how it was run: as §2
HT-29 [32] = experiment: Cytotoxicity against human HT-29 cells assessed as maximum inhibition of cell viability upto 198 uM incubated for 72 hrs by MTS assay relative to control; format: functional; conditions: up to 198 µM; how it was run: as §1
A498 [33] = experiment: Cytotoxicity against human A498 cells assessed as maximum inhibition of cell viability upto 198 uM incubated for 72 hrs by MTS assay relative to control; format: functional; conditions: up to 198 µM; how it was run: as §1
MOLT-4 [34] = experiment: Cytotoxicity against human MOLT-4 cells assessed as maximum inhibition of cell viability upto 198 uM incubated for 72 hrs by MTS assay relative to control; format: functional; conditions: up to 198 µM; how it was run: as §1

SMILES: C[C@H](NP(=S)(OC[C@@H]1C[C@@H](O)[C@H](n2cnc3c(N)ncnc32)O1)Oc1ccccc1)C(=O)OCc1ccccc1 (some centres undefined)
- Imax (CAKI-2 [1]): 78%
- IC50 [2]: 33.9 µM
- IC50 (A498 [3]): 44.5 µM
- Imax (PC-3 [4]): 97%
- Imax (RL [5]): 113%
- IC50 (MOLT-4 [6]): 9.19 µM
- Imax (KG-1 [7]): 98%
- IC50 (COLO 205 [8]): 41.8 µM
- IC50 (MIA PaCa-2 [9]): 12.6 µM
- Imax (MIA PaCa-2 [10]): 100%
- Imax (HepG2 [11]): 100%
- Imax (MCF7 [12]): 100%
- IC50 (K562 [13]): 64.5 µM
- IC50 5637 [14]: 82.6 µM
- IC50 (RL [15]): 95.6 µM
- IC50 (HepG2 [16]): 25.3 µM
- IC50 (HT-29 [17]): 57.9 µM
- IC50 (HL-60 [18]): 73.7 µM
- Imax (MDA-MB-231 [19]): 96%
- Imax [20]: 100%
- IC50 (PC-3 [21]): 62.8 µM
- Imax 5637 [22]: 100%
- IC50 (CAKI-2 [23]): 76 µM
- Imax (HL-60 [24]): 99%
- IC50 [25]: 42.6 µM
- Imax (K562 [26]): 96%
- Imax [27]: 97%
- IC50 (MCF7 [28]): 40.4 µM
- IC50 (KG-1 [29]): 60 µM
- Imax (COLO 205 [30]): 99%
- IC50 (MDA-MB-231 [31]): 50.6 µM
- Imax (HT-29 [32]): 100%
- Imax (A498 [33]): 95%
- Imax (MOLT-4 [34]): 99%
